Tests used:
[1] = species on record: Rattus norvegicus; assay: Effect on 5HIAA (5-hydroxyindoleacetic acid) concentration in hypothalamus as an index of serotonin turnover in male Wistar rats expressed as percent of control; format: functional
Outline: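 Hypothalamic 5-hydroxyindoleacetic acid in male Wistar rats, used as an index of serotonin turnover. Measured by liquid chromatography with electrochemical detection and expressed as percent of control.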

[2] = target: T1, Serotonin 2 (5-HT2) receptor (Rattus norvegicus, UniProt P30994+P08909+P14842); assay: Ability to inhibit binding of titreated spiperone to 5-hydroxytryptamine 2 receptor in rat brain frontal cortex membranes; format: cell membranes, Membrane
Outline: (§1)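 5HT-2 binding in rat frontal cortex membranes with [3H]spiperone as radioligand. Tested at eleven concentrations between 0.1 and 10 000 nM, each in duplicate. IC50 is the concentration that halves specific binding, obtained by curve fitting.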

[3] = target: Serotonin 1 (5-HT1) receptor (Rattus norvegicus, UniProt P28564+P30940+P19327+P28565); assay: Ability to inhibit binding of titreated serotonin to the 5-hydroxytryptamine 1 receptor in rat brain frontal cortex membranes; format: cell membranes, Membrane
[4] = system: Rattus norvegicus; assay: In vivo serum corticosterone concentration in male Wistar rats after injecting 0.3 mg/kg of compound subcutaneously; format: functional, organism-based; set-up: dose 0.3 mg/kg
Outline: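 Serum corticosterone in male Wistar rats, measured spectrofluorometrically and reported per 100 mL of serum.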

[5] = target: T1, Serotonin 2 (5-HT2) receptor; assay: Ability to inhibit binding of titreated spiperone to the 5-hydroxytryptamine 2 receptor in rat brain frontal cortex membranes; format: cell membranes, Membrane; outline: as §1

SMILES	5-HIAA level, % of control [1] [%]	IC50 [2] [nM]	IC50 [3] [nM]	Concentration [4] [µg 100ml-1]	IC50 [5] [nM]
CCCN(CCC)C1Cc2c[nH]c3ccc(C#N)c(c23)C1 (stereo unspecified)	90	390	90	47	
CCCN(CCC)C1Cc2c[nH]c3ccc(OC)c(c23)C1 (stereo unspecified)	58		36	48	1179
CCCN(CCC)C1Cc2c[nH]c3ccc(Br)c(c23)C1 (stereo unspecified)	77	15444	241	13	
CCCN(CCC)C1Cc2c[nH]c3ccc(C(N)=O)c(c23)C1 (stereo unspecified)	61		83	49	4817
COc1ccc2[nH]cc3c2c1CC(N(C)C)C3 (stereo unspecified)	65		96	41	1756
CN(C)C1Cc2c[nH]c3ccc(C(N)=O)c(c23)C1 (stereo unspecified)	99		390	9	5440
CCCN(CCC)C1Cc2cccc3[nH]cc(c23)C1 (stereo unspecified)		723	141		

From ChEMBL document CHEMBL1124200, “6-substituted 1,3,4,5-tetrahydrobenz[cd]indol-4-amines: potent serotonin agonists” (J Med Chem, 1988)
